The text below walks through data of ChEMBL document CHEMBL1629536, “Incorporation of piperazino functionality into 1,3-disubstituted urea as the tertiary pharmacophore affording potent inhibitors of soluble epoxide hydrolase with improved pharmacokinetic properties” (J Med Chem, 2010).

As a reminder, the IC50 is the point on the concentration scale where inhibition reaches its midpoint. The solubility is how much of the substance goes into solution per volume. One may read the Cmax as the peak of the concentration-time curve. As a reminder, the half-life is the time in which the quantity being followed falls by half. A word on the Tmax: it is the time at which the peak concentration occurs. The term AUC denotes the area under the concentration-time curve, a measure of exposure.

In brackets after ≈: the same amount, converted by molar mass.

For data set [1], the target named is T1, Bifunctional epoxide hydrolase 2 (Homo sapiens, UniProt P34913).
T1 sequence (P34913 whole entry): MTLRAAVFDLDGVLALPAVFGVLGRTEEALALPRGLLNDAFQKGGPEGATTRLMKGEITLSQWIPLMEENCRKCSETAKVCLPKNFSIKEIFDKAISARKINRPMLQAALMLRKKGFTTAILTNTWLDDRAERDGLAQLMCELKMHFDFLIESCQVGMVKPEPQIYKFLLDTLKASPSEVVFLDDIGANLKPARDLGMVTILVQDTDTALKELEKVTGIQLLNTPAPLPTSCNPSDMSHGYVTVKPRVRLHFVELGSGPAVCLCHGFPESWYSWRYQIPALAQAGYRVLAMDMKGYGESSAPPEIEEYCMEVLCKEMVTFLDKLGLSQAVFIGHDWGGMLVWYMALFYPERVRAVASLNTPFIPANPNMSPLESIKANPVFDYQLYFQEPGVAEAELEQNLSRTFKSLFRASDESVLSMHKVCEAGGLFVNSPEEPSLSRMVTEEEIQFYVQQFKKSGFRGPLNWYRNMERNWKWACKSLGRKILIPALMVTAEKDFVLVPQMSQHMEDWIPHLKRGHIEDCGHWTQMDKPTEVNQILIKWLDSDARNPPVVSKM
Briefly: Inhibition of human recombinant soluble epoxide hydrolase expressed in baculovirus expression system by fluorimetric assay.

The nature of data set [2]: Solubility in sodium phosphate buffer at 0.1 M pH 7.4 at 25 degC. Type of data set: physicochemical.
Data set [3] can be described thus: Cmax in mouse at 5 mg/kg, po. Set-up: dose 5 mg/kg, route oral. Particulars: in vivo. Type of data set: ADME, organism-based.
The nature of data set [4]: (§1) Half life in mouse at 5 mg/kg, po. Particulars: in vivo. Set-up: dose 5 mg/kg, route oral. Type of data set: ADME, organism-based. Summed up:
(§2)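 Mice dosed by oral gavage at 5 mg/kg in oleic oil triglyceride containing 3% EtOH. Tail-vein blood was sampled before dosing and at 30, 60, 90, 120, 240, 450, 600 and 1440 min, then centrifuged at 3000 rpm, 4°C, 10 min. Plasma was analysed by LC/MS/MS. AUC and t1/2 came from noncompartmental fitting of the concentration-time data.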

Data set [5] in a line: Tmax in mouse at 5 mg/kg, po. Type of data set: ADME, organism-based. Set-up: dose 5 mg/kg, route oral. Particulars: in vivo.
Data set [6] is described as follows: AUC in mouse at 5 mg/kg, po. Type of data set: ADME, organism-based. Details: dose 5 mg/kg, route oral. Particulars: plasma. In short, it runs like this:
as §2

The subject of data set [7] is Mus musculus. The data set is described as §1. Set-up: dose 5 mg/kg, route oral. As to conditions: in vivo. Type of data set: ADME, organism-based. In short, it runs like this: as §2

As to `CN1CCN(CCCOc2ccc(NC(=O)NC34CC5CC(CC(C5)C3)C4)cc2)CC1`, the IC50 in data set [1] came out at 17.9 nM.

As for `CC(=O)N1CCN(CCCCCOc2cccc(NC(=O)NC34CC5CC(CC(C5)C3)C4)c2)CC1`, in data set [1], the IC50 was 2.8 nM.

In the case of `CN1CCN(CCCCOc2cccc(NC(=O)NC34CC5CC(CC(C5)C3)C4)c2)CC1`, in data set [1], the IC50 came to 13.3 nM.

On to `CC(C)(C)OC(=O)N1CCN(CCCOc2ccc(NC(=O)NC34CC5CC(CC(C5)C3)C4)cc2)CC1`, for which the half-maximal inhibitory concentration (IC50) in data set [1] is 14.6 nM.

Consider `CC(=O)N1CCN(CCCOc2ccccc2NC(=O)NC23CC4CC(CC(C4)C2)C3)CC1`, for which, in data set [2], the solubility amounted to 1780 µg/mL (≈ 3920 µM). Besides, in data set [1], the IC50 stood at 994 nM.

In the case of `CC(C)(C)OC(=O)N1CCN(CCCCOc2ccccc2NC(=O)NC23CC4CC(CC(C4)C2)C3)CC1`, the IC50 in data set [1] is 16.5 nM.

Consider `CN1CCN(CCCCOc2ccc(NC(=O)NC34CC5CC(CC(C5)C3)C4)cc2)CC1`, for which the IC50 in data set [1] was 44.8 nM.

As for `CC(=O)N1CCN(CCCCOc2ccc(NC(=O)NC34CC5CC(CC(C5)C3)C4)cc2)CC1`, in data set [2], the solubility stood at 700 µg/mL (≈ 1490 µM). Besides, the Cmax in data set [3] turned out to be 84 nM. In data set [4], the half-life is 14 h. For the same compound, the Tmax in data set [5] is 0.5 h. The exposure (AUC) in data set [6] was 0.67 µM·h. In data set [1], the half-inhibitory concentration (IC50) was determined as 7 nM.

In turn, `CN1CCN(CCCOc2cccc(NC(=O)NC34CC5CC(CC(C5)C3)C4)c2)CC1` gave a solubility in data set [2] of 2210 µg/mL (≈ 5180 µM). The concentration for half-maximal inhibition (IC50) in data set [1] came out at 23.1 nM.

In data set [2], `CC(=O)N1CCN(CCOc2cccc(NC(=O)NC34CC5CC(CC(C5)C3)C4)c2)CC1` displayed a solubility of 520 µg/mL (≈ 1180 µM). Moreover, the 50% inhibitory concentration (IC50) in data set [1] is 6 nM.

In the case of `O=C(Nc1cccc(OCCCCN2CCN(C(=O)C(F)(F)F)CC2)c1)NC12CC3CC(CC(C3)C1)C2`, the IC50 in data set [1] was determined as 1.8 nM.

On to `CC(=O)N1CCN(C(=O)CCCOc2cccc(NC(=O)NC34CC5CC(CC(C5)C3)C4)c2)CC1`, for which, in data set [1], the IC50 is 5.4 nM.

For `O=C(Nc1cccc(OCCN2CCNCC2)c1)NC12CC3CC(CC(C3)C1)C2`, the 50% inhibitory concentration (IC50) in data set [1] came out at 67.1 nM.

With `CC(=O)N1CCN(CCCOc2ccc(NC(=O)NC34CC5CC(CC(C5)C3)C4)cc2)CC1`, the solubility in data set [2] is 320 µg/mL (≈ 704 µM). Also, the maximum concentration (Cmax) in data set [3] stood at 112 nM. In addition, in data set [4], the half-life is 6 h. Also, in data set [5], the Tmax was found to be 0.5 h. Moreover, in data set [6], the AUC is 0.58 µM·h. Besides, the IC50 in data set [1] stood at 3.3 nM.

Turning to `O=C(Nc1ccccc1OCCCCN1CCNCC1)NC12CC3CC(CC(C3)C1)C2`, the half-inhibitory concentration (IC50) in data set [1] came to 72800 nM.

As to `O=C(Nc1cccc(OCCCCCN2CCNCC2)c1)NC12CC3CC(CC(C3)C1)C2`, the IC50 in data set [1] was 13.8 nM.

As to `O=C(Nc1cccc(OCCCN2CCNCC2)c1)NC12CC3CC(CC(C3)C1)C2`, the solubility in data set [2] came out at 810 µg/mL (≈ 1960 µM). In data set [1], the IC50 turned out to be 27.2 nM.

Turning to `O=C(Nc1cccc(OCCCCN2CCNCC2)c1)NC12CC3CC(CC(C3)C1)C2`, the IC50 in data set [1] came to 14.8 nM.

For the compound `CC(C)(C)OC(=O)N1CCN(CCCOc2ccccc2NC(=O)NC23CC4CC(CC(C4)C2)C3)CC1`, the IC50 in data set [1] is 39.4 nM.

With `O=C(Nc1cccc(OCCCCN2CCN(C(=O)CCl)CC2)c1)NC12CC3CC(CC(C3)C1)C2`, in data set [1], the IC50 was 1.4 nM.

As for `O=C(Nc1ccc(OCCCN2CCNCC2)cc1)NC12CC3CC(CC(C3)C1)C2`, the 50% inhibitory concentration (IC50) in data set [1] is 156 nM.

With `CN1CCN(CCCOc2ccccc2NC(=O)NC23CC4CC(CC(C4)C2)C3)CC1`, the IC50 in data set [1] worked out at 2880 nM.

Take `COc1cc(C(=O)N2CCN(CCCCOc3cccc(NC(=O)NC45CC6CC(CC(C6)C4)C5)c3)CC2)cc(OC)c1OC`: the IC50 in data set [1] was determined as 9.6 nM.

In the case of `CN1CCN(CCOc2cccc(NC(=O)NC34CC5CC(CC(C5)C3)C4)c2)CC1`, in data set [1], the IC50 was 7.8 nM.

As to `CC(C)(C)OC(=O)N1CCN(C(=O)CCCOc2cccc(NC(=O)NC34CC5CC(CC(C5)C3)C4)c2)CC1`, the IC50 in data set [1] is 21.5 nM.

With `O=C(Nc1ccc(OCCCCN2CCNCC2)cc1)NC12CC3CC(CC(C3)C1)C2`, in data set [1], the concentration for half-maximal inhibition (IC50) was 126 nM.

Regarding `Cc1ccc(S(=O)(=O)N2CCN(CCCCOc3cccc(NC(=O)NC45CC6CC(CC(C6)C4)C5)c3)CC2)cc1`, the IC50 in data set [1] worked out at 3.3 nM.

Consider `CN1CCN(CCCCCOc2cccc(NC(=O)NC34CC5CC(CC(C5)C3)C4)c2)CC1`, for which, in data set [1], the half-maximal inhibitory concentration (IC50) was 11.5 nM.

In the case of `O=C(Nc1cccc(OCCCCN2CCN(C(=O)c3ccc(C(F)(F)F)cc3)CC2)c1)NC12CC3CC(CC(C3)C1)C2`, the IC50 in data set [1] worked out at 13.6 nM.

Consider `CC(C)(C)OC(=O)N1CCN(CCCOc2cccc(NC(=O)NC34CC5CC(CC(C5)C3)C4)c2)CC1`, for which, in data set [2], the solubility was 540 µg/mL (≈ 1050 µM). In addition, the Cmax in data set [3] turned out to be 6 nM. Also, the half-life in data set [4] is 23 h. In data set [5], the Tmax amounted to 0.5 h. In data set [6], this compound gave an AUC of 0.1 µM·h. Also, the 50% inhibitory concentration (IC50) in data set [1] was found to be 2.9 nM.

In the case of `CC(=O)N1CCN(CCCOc2cccc(NC(=O)NC34CC5CC(CC(C5)C3)C4)c2)CC1`, in data set [2], the solubility was determined as 340 µg/mL (≈ 748 µM). In data set [3], the maximum concentration (Cmax) worked out at 32 nM. This compound also showed a half-life in data set [4] of 8 h. Further, the Tmax in data set [5] is 0.5 h. Further, the AUC in data set [6] was 0.185 µM·h. For the same compound, the IC50 in data set [1] amounted to 3.6 nM.

For `O=C(O)CCCCCCCCCCCNC(=O)NC12CC3CC(CC(C3)C1)C2`, the solubility in data set [2] is below 125 µg/mL. For the same compound, the t1/2 in data set [7] turned out to be 2.1 h. The same compound had an AUC in data set [6] of 0.05 µM·h.

In the case of `CC(=O)N1CCN(CCCCOc2ccccc2NC(=O)NC23CC4CC(CC(C4)C2)C3)CC1`, the half-maximal inhibitory concentration (IC50) in data set [1] stood at 3150 nM.

With `O=C(Nc1ccccc1OCCCN1CCNCC1)NC12CC3CC(CC(C3)C1)C2`, the IC50 in data set [1] worked out at 97500 nM.

As for `CC(C)(C)OC(=O)N1CCN(CCCCCOc2cccc(NC(=O)NC34CC5CC(CC(C5)C3)C4)c2)CC1`, the IC50 in data set [1] stood at 11.7 nM.

Consider `CN1CCN(CCCCOc2ccccc2NC(=O)NC23CC4CC(CC(C4)C2)C3)CC1`, for which the IC50 in data set [1] stood at 5290 nM.

For `CC(C)(C)OC(=O)N1CCN(CCOc2cccc(NC(=O)NC34CC5CC(CC(C5)C3)C4)c2)CC1`, the half-maximal inhibitory concentration (IC50) in data set [1] was found to be 2.8 nM.

As to `CC(C)(C)OC(=O)N1CCN(CCCCOc2ccc(NC(=O)NC34CC5CC(CC(C5)C3)C4)cc2)CC1`, in data set [1], the IC50 stood at 20.1 nM.

`O=C(Nc1cccc(OCCCC(=O)N2CCNCC2)c1)NC12CC3CC(CC(C3)C1)C2`: the IC50 in data set [1] was 91.4 nM.

The compound `CC(=O)N1CCN(CCCCOc2cccc(NC(=O)NC34CC5CC(CC(C5)C3)C4)c2)CC1` came in with a solubility in data set [2] of 1820 µg/mL (≈ 3880 µM). Further, the half-maximal inhibitory concentration (IC50) in data set [1] came out at 2.7 nM.

Regarding `CS(=O)(=O)N1CCN(CCCCOc2cccc(NC(=O)NC34CC5CC(CC(C5)C3)C4)c2)CC1`, the solubility in data set [2] was determined as 2970 µg/mL (≈ 5880 µM). The maximum concentration (Cmax) in data set [3] came out at 160 nM. In data set [4], this compound showed a half-life of 3.5 h. Moreover, the Tmax in data set [5] stood at 0.5 h. Also, the area under the curve (AUC) in data set [6] is 0.333 µM·h. In addition, the half-inhibitory concentration (IC50) in data set [1] was 1 nM.

`CC(C)(C)OC(=O)N1CCN(CCCCOc2cccc(NC(=O)NC34CC5CC(CC(C5)C3)C4)c2)CC1` showed a solubility in data set [2] of 2780 µg/mL (≈ 5280 µM). For the same compound, the Cmax in data set [3] is 6 nM. Moreover, the half-life in data set [4] was 59 h. Also, the Tmax in data set [5] turned out to be 9 h. Besides, the AUC in data set [6] is 0.085 µM·h. Moreover, in data set [1], the IC50 worked out at 7.1 nM.
